Source: PubChem
Rows were chosen to be rich in hits. Some 1.2% of all compounds tested hit in one or more screens of this group.
ARNT-TACC3 inh: disruptors of ARNT/TACC3 protein interaction, primary screen, biochemical, AlphaScreen, single concentration; Transforming acidic coiled-coil-containing protein 3 (Homo sapiens), Q9Y6A5; AlphaScreen His-ARNT PAS-B/GST-TACC3 binding, luminescence; TACC3 fragment carries E629A point mutation; inhibition, % at 9.99 µM; 0.66% of 390,000 active; AID 623870, 2012;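 active means mean inhibition of replicates at least 50% and at least half of replicates each reaching 50%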
CAL PDZ FP-1: untagged CAL PDZ binding inhibitors, primary screen, biochemical, fluorescence polarization, HTS. inhibition, % at 24.9 µM. AID 602252, 2012. 0.92% of 300,000 active. purified CAL PDZ, TMR-peptide fluorescence polarization, 1 h;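 active means mean inhibition of at least 30% with at least half of replicates also reaching 30%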
CaV13 ICDI inh: Primary screen for inhibitors of IQ motif and Ca2+-dependent inactivation inhibitor domain binding in CACNA1D, Förster resonance energy transfer in living cells, …; HEK cells, CFP/YFP FRET ICDI-IQ, plate reader, 10 min; percent FRET-ratio fall versus neutral wells; inhibition, % at 12.3 µM; 0.098% of 340,000 active; AID 743397;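 active means mean replicate inhibition of at least 30% and at least 1% of replicates passing that level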
CAL PDZ FP-2: CAL PDZ peptide-binding inhibitors, primary screen, biochemical, fluorescence polarization, Cer-tagged CAL PDZ, HTS; AID 504414, 2011; 0.02% of 330,000 active; Golgi-associated PDZ and coiled-coil motif-containing protein (Homo sapiens), Q9HD26; purified CAL PDZ, TMR-peptide fluorescence polarization, 1 h; inhibition, % at 20 µM;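 active means highest replicate inhibition of at least 40%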
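Assay system – tagged CAL PDZ protein CerCALP, purified · Timing – 1 h at RT · Compound – single point, 20 µM · Measured by – fluorescence polarization from S- and P-plane intensities, G-factor corrected · Evaluation – inhibition from polarization loss · Probe or stimulus – TMR reporter peptide T*-PRC34 · Buffer or medium – pH 7.4 phosphate-saline buffer, reducing agent, detergent, IgG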
Of the large screens only hits and unclear results are named; the others gave an inactive call.

CCOC(=O)C(NC(=O)c1ccccc1)(Nc1cccc(C)n1)C(F)(F)F (stereo not drawn)	none
CO[C@@H]1CN(C)C(=O)c2ccc(NS(C)(=O)=O)cc2OC[C@@H](C)N(C(=O)C2CCCC2)C[C@H]1C	none (no result: CAL PDZ FP-1, CaV13 ICDI inh, CAL PDZ FP-2)
O=C1NC2(CCCCCC2)N=C1c1ccc(F)cc1	CAL PDZ FP-1 66
Oc1cccnc1CCc1ccccc1	none
O=C(N/N=C/c1c(O)ccc2ccccc12)c1ccc[n+](CCO)c1	ARNT-TACC3 inh 64
Cc1cc(=O)[nH]c(NN=Cc2c(Cl)cccc2Cl)n1	none
CCOC(=O)c1c(/N=C/C2C(=O)CC(C)(C)CC2=O)sc2c1CCCC2	CAL PDZ FP-1 79
COc1ccc(C(=O)N2C[C@@H]3[C@H](c4ccccc42)[C@H](CO)N3Cc2ccc(Cl)cc2)cc1	none (no result: CAL PDZ FP-1, CaV13 ICDI inh, CAL PDZ FP-2)
C[C@H](CO)N1C[C@H](C)[C@@H](CN(C)C(=O)Nc2ccc(C(F)(F)F)cc2)Oc2ccc(NC(=O)Cc3cn(C)c4ccccc34)cc2CC1=O	none (no result: CAL PDZ FP-1, CaV13 ICDI inh, CAL PDZ FP-2)
C[C@@H]1CCCCO[C@H](CN(C)C(=O)NC2CCCCC2)[C@@H](C)CN([C@H](C)CO)C(=O)c2cc(NC(=O)Nc3cccc4ccccc34)ccc2O1	none (no result: CAL PDZ FP-1, CaV13 ICDI inh, CAL PDZ FP-2)
COCCNC(=O)/C(C#N)=C/c1c(N2CCN(c3ccccc3)CC2)nc2ccccn2c1=O	CAL PDZ FP-1 57
COc1ccc(C(=O)NCC(=O)OCC(=O)c2ccc(Cl)cc2)cc1OC	CAL PDZ FP-1 34
O=C(O)C1CC=CCC1C(=O)NC12CC3CC(CC(C3)C1)C2 (stereo not drawn)	CAL PDZ FP-1 67
Cc1cc(NC(=O)c2ccc(F)cc2)n(-c2ccccn2)n1	none (no result: ARNT-TACC3 inh)
Cc1cc(=O)[nH]c(N/N=C/C2=C(N3CCOCC3)C(=C\c3ccc(Cl)cc3)/CC2)n1	ARNT-TACC3 inh 24
N#Cc1ccc(OCC(=O)OCC(=O)N2CCc3ccccc32)cc1	CaV13 ICDI inh 35 (no result: ARNT-TACC3 inh, CAL PDZ FP-1, CAL PDZ FP-2)
O=C1CCN(Cc2ccccc2)C(=O)N1	none
CN(C)CCCCOc1ccc(Br)cc1Cl	CAL PDZ FP-1 83.5
CCN(CC)S(=O)(=O)c1ccc(N2CCOCC2)c(NC(=O)c2cc([N+](=O)[O-])ccc2Cl)c1	CAL PDZ FP-1 40
COc1ccc(NS(=O)(=O)c2ccc3oc(=S)[nH]c3c2)cc1	CAL PDZ FP-1 31
CCN(C(=O)COC(=O)c1ccc([N+](=O)[O-])o1)C1CCCCC1	CAL PDZ FP-1 125
COc1ccc(NC(=S)NCCN2CCOCC2)cc1	none
[O-]/[N+](=C/c1ccccc1)c1ccccc1	CaV13 ICDI inh 45
O=C(c1ncn(Cc2ccccc2)c1C(=O)N1CCN(c2ccccc2)CC1)N1CCN(c2ccccc2)CC1	none
COc1ccc(/C(=N/Nc2ncnc3ccccc23)C(=O)O)cc1	ARNT-TACC3 inh 60
C=CCn1c(Cc2csc(N)n2)nnc1SCc1ccc(C(=O)OC)cc1	none
COCC(=O)Nc1ccc2c(c1)OC[C@@H](C)N(Cc1cccnc1)C[C@@H](C)[C@@H](OC)CN(C)C2=O	none (no result: CAL PDZ FP-1, CaV13 ICDI inh, CAL PDZ FP-2)
CCCNC(=S)Nc1ccc(Cl)cc1C	CAL PDZ FP-1 50
CC(=O)c1c(C)[nH]c(C(=O)OCC(=O)c2ccc3c(c2)NC(=O)CO3)c1C	CAL PDZ FP-1 81
Cc1ccnc(SCC(=O)Nc2sccc2C#N)n1	CAL PDZ FP-1 38.8
COc1cccc(C(=O)COC(=O)c2ccc(NC(C)=O)cc2)c1	CAL PDZ FP-1 53
CC(C)(C)CN1CCNC(=O)C1CC(=O)NCCc1ccccc1C(F)(F)F (stereo not drawn)	none (no result: CAL PDZ FP-1)
Cc1c(C=O)c2ccccn2c1C(=O)c1ccccc1Cl	none
O=C(CCC(=O)N1CCOCC1)c1ccc(F)cc1	CAL PDZ FP-1 33
CC(C)c1cc(C(=O)N2CCCC(N3CCN(c4ccc(F)cc4)CC3)C2)no1 (stereo not drawn)	CAL PDZ FP-1 57
Cc1nc(N2CCN(C)CC2)c2sc(=S)n(-c3ccccc3)c2n1	none (no result: CAL PDZ FP-1)
O=c1cc(Cl)nc2ccccn12	CAL PDZ FP-1 38
CC(C)(C)n1ncc2c(=O)n(Cc3ccc(Cl)c(Cl)c3)cnc21	CAL PDZ FP-1 82
O=C1C(Nc2ccc(O)cc2)=C/C(=N/S(=O)(=O)c2cccs2)c2ccccc21	ARNT-TACC3 inh 67 (no result: CAL PDZ FP-1)
COc1ccc(/C=C/C(=O)OCC(=O)N2CCCCCC2)cc1OC	none
CC(C)(C)CN1CCNC(=O)C1CC(=O)NCCN1CCCc2ccccc21 (stereo not drawn)	CAL PDZ FP-1 55
CC(C)CNC(=O)C(=O)NC1CCCC1	none (no result: CaV13 ICDI inh)
COc1ccc(N(CC(=O)NCCSc2ccc(C)cc2)S(=O)(=O)c2ccccc2)c(OC)c1	CAL PDZ FP-1 40
CO[C@@H]1CC[C@@H]2CCN(C)C(=O)CCCN(C)C(=O)c3cc(C#N)ccc3OC[C@H]1O2	none (no result: CAL PDZ FP-1, CaV13 ICDI inh, CAL PDZ FP-2)
Cc1noc(C)c1S(=O)(=O)N(C)C[C@H]1Oc2ccc(NS(=O)(=O)c3ccccc3)cc2CC(=O)N([C@H](C)CO)C[C@@H]1C	none (no result: CAL PDZ FP-1, CaV13 ICDI inh, CAL PDZ FP-2)
Cc1cc(OCC(=O)N(Cc2ccco2)c2c(N)n(Cc3ccccc3)c(=O)[nH]c2=O)ccc1Cl	CAL PDZ FP-1 74
Cc1cccc(-n2cnc3c(sc4nc(N5CCOCC5)c5c(c43)CCCC5)c2=O)c1	CAL PDZ FP-1 60
COc1ccc(CN(C)C[C@H]2OCCCC[C@H](C)Oc3ccc(NS(=O)(=O)c4ccc(F)cc4)cc3C(=O)N([C@H](C)CO)C[C@@H]2C)cc1	none (no result: CAL PDZ FP-1, CaV13 ICDI inh, CAL PDZ FP-2)
O=C(Nc1cccc(C(=O)N2CCCC2)c1)C1CCCC1	none
Cc1sc(NC(=O)CS(=O)(=O)c2ccccc2)c(C#N)c1C	none (no result: ARNT-TACC3 inh)
O=C(CSc1cccc2cccnc12)Nc1cc(C(=O)O)cc(C(=O)O)c1	ARNT-TACC3 inh 68
CNS(=O)(=O)c1cccc(C(=O)NCC(c2ccco2)N(C)C)c1 (stereo not drawn)	none
CC1CCCCN1C(=O)c1cccc(NC(=O)c2ccccc2)c1 (stereo not drawn)	CAL PDZ FP-1 76
COC(=O)c1cc(S(=O)(=O)Nc2ccsc2C(=O)OC)oc1C	CAL PDZ FP-1 33
O=C(Nc1cccc(C(=O)N2CCCCC2)c1)C1CC1	CAL PDZ FP-1 81
Oc1cccc(/C=N/NC(=S)NCCN2CCOCC2)c1O	ARNT-TACC3 inh 69.2 (no result: CAL PDZ FP-1)
COc1ccc(C(=O)NCC(=O)OCc2ccc(Cl)cc2Cl)cc1OC	none (no result: CAL PDZ FP-1)
O=C(O)c1ncn(Cc2ccc(Br)cc2)c1C(=O)O	ARNT-TACC3 inh 46 (no result: CAL PDZ FP-1)
C[C@H](CO)N1C[C@H](C)[C@H](CN(C)C(=O)Nc2ccc(F)cc2)Oc2ccc(NC(=O)Nc3cccc4ccccc34)cc2C1=O	none (no result: CAL PDZ FP-1, CaV13 ICDI inh, CAL PDZ FP-2)
O=C(NCc1ccncc1)C1CCC(=O)N(CCc2ccc(Cl)cc2)C1 (stereo not drawn)	none
Cc1ccc(C)c(NC(=O)CSc2cccc3cccnc23)c1	none (no result: CAL PDZ FP-2)
COc1ccc(CN2C(=O)C(C)Nc3ncnc(N4CCOCC4)c32)cc1 (stereo not drawn)	none
